Calls of active or inactive are those of the source. No cut-off for these calls is given here.

Experiment [1] is described as follows: Growth inhibition of human U251 cells at 10 uM after 48 hrs by sulforhodamine B colorimetric assay relative to control. Format: functional. The conditions noted are these: U-251, 48 h, read-out: GI. An outline of the steps: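 U251 glioblastoma cells kept in DMEM with 10% FBS at 37°C, 5% CO2. Compounds in DMSO; vehicle-only controls. SRB colorimetric read-out at a 48 h end-point. GI50 relative to untreated control calculated by the NCI-60 protocol; top concentration tested 10 μM. Mean ± S.D. of three separate SRB assays.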
(In general: The SRB assay estimates cell density from bound dye.)

Experiment [2] in a line: Growth inhibition of human U251 cells after 48 hrs by sulforhodamine B colorimetric assay. Conditions: U-251, 48 h. In kind it is functional. Put shortly: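 U251 glioblastoma cells kept in DMEM with 10% FBS at 37°C, 5% CO2. Compounds in DMSO; vehicle-only controls. SRB colorimetric read-out at a 48 h end-point. Mean ± S.D. of three separate SRB assays.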
The subject of experiment [3] is U-251. As to the kind of experiment: Induction of methuosis in human U251 cells assessed as vacuolization at 2.5 uM after 48 hrs by phase contrast microscopic analysis. In kind it is functional, cell-based.
In experiment [4] the test system is U-251. Briefly: Induction of methuosis in human U251 cells assessed as rounding of cell body at 2.5 uM after 24 hrs by phase contrast microscopic analysis. In kind it is functional, cell-based.
Experiment [5] relates to U-251. As to the kind of experiment: Induction of methuosis in human U251 cells assessed as cell detachment from dish at 2.5 uM after 24 hrs by phase contrast microscopic analysis. Format: functional, cell-based.
For experiment [6], the system named is U-251. As to the kind of experiment: Induction of methuosis in human U251 cells assessed as formation of membrane blebs on cell surface at 2.5 uM after 48 hrs by phase contrast microscopic analysis. Format: functional, cell-based.
Experiment [7] has as its system U-251. As to the kind of experiment: Induction of microtubule disruption in human U251 cells up to 2.5 uM by DAPI staining based immunofluorescence microscopy. Format: cell-based. Put shortly:
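U251 cells seeded on glass coverslips, 350,000 per 60 mm dish. One day later, fresh medium with compound at the stated concentrations was added for 24 h. Cells were fixed and stained with monoclonal anti-α-tubulin, then Alexa Fluor 568 goat anti-mouse IgG. Nuclei counterstained with DAPI.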

Experiment [8] deals with U-251. Briefly: Mitotic arrest in human U251 cells assessed as accumulation at G2/M phase at >=500 nM after 24 hrs by propidium iodide staining based flow cytometric analysis. Format: functional, cell-based. An outline of the steps: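 U251 cells seeded at 3.5 × 10^5 per 60 mm dish and treated the next day for 24 h. Attached and detached cells were harvested by trypsin and fixed in ice-cold 70% ethanol. They were then suspended in PBS with 6.25 mM MgSO4 and 1 mM CaCl2, RNase A-treated at 37 °C for 15 min and stained with propidium iodide. DNA content was read by flow cytometry.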
Background: A flow cytometer gives signals particle by particle.

Experiment [9] deals with U-251. As to the kind of experiment: Induction of methuosis in human U251 cells assessed as rounding of cell body at 2.5 uM after 48 hrs by phase contrast microscopic analysis. In kind it is functional, cell-based.

What is called GI50 is the concentration giving 50% growth inhibition. A lower GI50 goes with greater sensitivity of the cells. With `COc1ccc2[nH]c(C)c(/C=C/C(=O)c3cc(OC)c(OC)c(OC)c3)c2c1`, in [1], the inhibition of growth at 10 µM was below 50%. Also, the GI50 in [2] was above 10 µM.
As to `COc1ccc2c(/C=C/C(=O)c3ccncc3)c(C(F)(F)F)[nH]c2c1`, the inhibition of growth at 10 µM in experiment [1] was below 50%. Besides, the GI50 in experiment [2] is above 10 µM.
The compound `COc1cc(OC)c(C(=O)/C=C/c2c(C)[nH]c3ccc(OC)cc23)c(OC)c1` yielded a concentration for 50% growth inhibition (GI50) in experiment [2] of 3.74 µM.
Still for that read-out and setting: in the case of `COc1cccc2c(/C=C/C(=O)c3ccncc3)c(C)[nH]c12` it was 4.42 µM.
`COc1cccc2[nH]c(C)c(/C=C/C(=O)c3ccncc3)c12`: the outcome in the experiment on U-251 [3] was Active. Also, growth in [2] was halved (GI50) at 8.67 µM.
Regarding `COc1ccc2c(/C=C/C(=O)c3ccncc3)c(C)[nH]c2c1`, the outcome with U-251 [3], in the experiment with U-251 [4], in the experiment on U-251 [5], in the experiment on U-251 [6], in the experiment on U-251 [7] and with U-251 [8] was Active. Besides, in the experiment on U-251 [9], the result was Active. The compound also gave a concentration for 50% growth inhibition (GI50) in [2] of 0.09 µM.
Consider `COc1ccc2c(c1)c(/C=C/C(=O)c1ccncc1)c(C)n2C`, for which, in experiment [1], the inhibition of growth at 10 µM is below 50%. In experiment [2], the concentration for 50% growth inhibition (GI50) was above 10 µM.
Taken in the same sequence, the figures for `COc1cc2[nH]c(C)c(/C=C/C(=O)c3ccncc3)c2cc1OC` were below 50% and above 10 µM.
